Assay results as given in ChEMBL document CHEMBL4145576, “Isolation, Synthesis, and Antisepsis Effects of a C-Methylcoumarinochromone Isolated from Abronia nana Cell Culture” (J Nat Prod, 2018).
The source made the active and inactive calls. No cut-off for these calls is given here.

Tests used:
Beta-secretase 1 = Beta-secretase 1 (Homo sapiens, UniProt P56817); experiment: Inhibition of recombinant human BACE1 using RhEVNLDAEFK-Quencher as substrate after 60 mins by fluorescence assay
[1] = target: T1, High mobility group protein B1 (Homo sapiens) (UniProt P09429); experiment: Inhibition of HMGB1-mediated VCAM-1 expression level in HUVEC at 0.1 to 1 uM after 6 hrs by ELISA; format: cell-based
T1 sequence (whole entry): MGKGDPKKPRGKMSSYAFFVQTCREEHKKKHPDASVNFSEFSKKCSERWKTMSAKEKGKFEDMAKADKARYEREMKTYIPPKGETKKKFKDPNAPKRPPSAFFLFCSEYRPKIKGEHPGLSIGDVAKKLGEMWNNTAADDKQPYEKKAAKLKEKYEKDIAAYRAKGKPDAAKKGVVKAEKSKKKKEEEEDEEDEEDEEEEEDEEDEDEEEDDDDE
Outline: (§1)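 Confluent HUVECs treated with HMGB1 (1 μg/mL, 16 h), then compound (0–1 μM) for 6 h. Cells fixed in 1% paraformaldehyde and probed with anti-VCAM-1, ICAM-1 or E-selectin (1:50, 1 h, 37 °C). Peroxidase anti-mouse IgG (1:2000) added, developed with o-phenylenediamine, read at 490 nm.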

Mus musculus [2] = experiment: Antisepsis activity in C57BL/6 mouse assessed as inhibition of CLP-induced death at 56 ug/kg, iv measured 12 hrs post CLP; format: functional, organism-based
Lipopolysaccharide (LPS) = experiment: Inhibition of bacterial LPS-mediated disruption of barrier integrity in HUVEC by measuring flux of albumin-bound evans blue after 6 hrs by spectrophotometric method; format: cell-based; conditions: Bacteria
Outline: (§2)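 HUVECs (5 × 10^4 cells/well) grown 3 days on 3 μm Transwells to confluence. Monolayers exposed to LPS (100 ng/mL, 4 h) or HMGB1 (1 μg/mL, 16 h), or left unstimulated, then treated with compound for 6 h. Flux of albumin-bound Evans blue measured spectrophotometrically.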

Mus musculus [3] = experiment: Antisepsis activity in C57BL/6 mouse CLP surgery model assessed as reduction in bacterial burden in peritoneal lavage fluid at 28 to 56 ug/kg, iv measured after 24 hrs; format: functional, organism-based
Outline: (§3)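 Male C57BL/6 mice (27 g) underwent CLP: cecum ligated 5 mm from tip and punctured once with a 22-gauge needle. Peritoneal lavage fluid and blood collected 24 h after CLP and centrifuged. Diluted samples plated on 5% sheep blood agar at 37 °C for 24 h, then CFUs counted; n = 10.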

Mus musculus [4] = experiment: Antisepsis activity in C57BL/6 mouse assessed as inhibition of CLP-induced creatinine level in plasma at 28 to 56 ug/kg, iv at 12 and 50 hrs post CLP surgery; format: functional, organism-based
Outline: (§4)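 Male C57BL/6 mice underwent CLP and received compound iv (28 or 56 μg/kg) at 12 and 50 h after CLP. Animals bled out. AST, ALT, BUN, creatinine and LDH measured in plasma/serum with biochemical kits. IL-1β, IL-6, IL-10, MCP-1 and TNF-α measured by ELISA. Means ± SD of five independent experiments.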

Mus musculus [5] = experiment: Antisepsis activity in C57BL/6 mouse assessed as inhibition of CLP-induced IL-10 level in blood at 28 to 56 ug/kg, iv at 12 and 50 hrs post CLP surgery by ELISA; format: functional, organism-based; outline: as §4
HUVEC [6] = experiment: Effect on barrier integrity in HUVEC at 1 uM after 6 hrs by spectrophotometric method; format: ADME, cell-based; conditions: human; outline: as §2
Mus musculus [7] = experiment: Antisepsis activity in C57BL/6 mouse assessed as inhibition of CLP-induced TNFalpha level in blood at 28 to 56 ug/kg, iv at 12 and 50 hrs post CLP surgery by ELISA; format: functional, organism-based; outline: as §4
[8] = target: T1, High mobility group protein B1 (Homo sapiens); experiment: Inhibition of HMGB1-mediated human neutrophil migration in HUVEC after 6 hrs by crystal violet staining based microscopy; format: cell-based
Outline: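 HUVECs (6 × 10^4 cells/well) grown 3 days on 8 μm Transwells, then treated with HMGB1 (1 μg/mL, 16 h) and compound for 6 h before cells added to the upper chamber. Migrated cells fixed in 8% glutaraldehyde and stained with 0.25% crystal violet. Nine 200× fields per well counted; run in duplicate; migration index.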

Mus musculus [9] = experiment: Antisepsis activity in C57BL/6 mouse assessed as inhibition of CLP-induced mortality at 56 ug/kg, iv administered twice daily at 12 and 50 hrs post CLP measured every 6 hrs post CLP for 150 hrs (reference value: 40%); format: functional; conditions: C57BL/6, iv
[10] = target: T1, High mobility group protein B1 (Homo sapiens); experiment: Inhibition of HMGB1-mediated disruption of barrier integrity in HUVEC by measuring flux of albumin-bound evans blue after 6 hrs by spectrophotometric method; format: cell-based; outline: as §2
Mus musculus [11] = experiment: Antisepsis activity in C57BL/6 mouse assessed as inhibition of CLP-induced ALT level in plasma at 28 to 56 ug/kg, iv at 12 and 50 hrs post CLP surgery; format: functional, organism-based; outline: as §4
[12] = target: T1, High mobility group protein B1 (Homo sapiens); experiment: Inhibition of HMGB1-mediated human neutrophil adhesion in HUVEC after 6 hrs by ELISA; format: cell-based
Outline: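 HUVEC monolayers treated with HMGB1 (1 μg/mL, 16 h), then compound (0–1 μM) for 6 h. Human neutrophils (1.5 × 10^6 cells/mL) labelled with Vybrant DiD dye and added to the washed monolayers. Adhesion measured by fluorescence.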

[13] = target: T1, High mobility group protein B1 (Homo sapiens); experiment: Inhibition of HMGB1-mediated ICAM-1 expression level in HUVEC at 0.1 to 1 uM after 6 hrs by ELISA; format: cell-based; outline: as §1
[14] = target: T1, High mobility group protein B1 (Homo sapiens); experiment: Inhibition of HMGB1-induced TLR4 expression level in HUVEC at 0.1 to 1 uM after 6 hrs by ELISA; format: cell-based
Outline: (§5)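 Confluent HUVECs activated with HMGB1 (1 μg/mL, 16 h), then incubated with compound for 6 h. Surface TLR2, TLR4 and RAGE determined by cell-based ELISA with specific antibodies.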

Mus musculus [15] = experiment: Antisepsis activity in C57BL/6 mouse assessed as inhibition of CLP-induced MCP1 level in blood at 28 to 56 ug/kg, iv at 12 and 50 hrs post CLP surgery by ELISA; format: functional, organism-based; outline: as §4
Mus musculus [16] = experiment: Antisepsis activity in C57BL/6 mouse assessed as inhibition of HMGB1-induced vascular hyperpermeability by measuring amount of evans blue in the peritoneal washings at 28 to 56 ug/kg, iv pretreated with HMGB1 for 16 hrs followed by compound treatment measured after 6 hrs […]; format: functional, organism-based
Outline: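 Mice given iv HMGB1 (2 μg/mouse) for 16 h, then compound (28 or 56 μg/kg) for 6 h. 1% Evans blue in saline injected iv; mice killed 30 min later. Peritoneal washings (5 mL saline) centrifuged at 200g for 10 min and read at 650 nm. Dye leak read from a standard curve as μg/mouse; n = 5.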

Mus musculus [17] = experiment: Antisepsis activity in C57BL/6 mouse assessed as inhibition of CLP-induced blood urea nitrogen level in plasma at 28 to 56 ug/kg, iv at 12 and 50 hrs post CLP surgery; format: functional, organism-based; outline: as §4
[18] = target: T1, High mobility group protein B1 (Homo sapiens); experiment: Inhibition of LPS-induced HMGB1 release in HUVEC at > 0.2 uM pretreated with bacterial LPS for 16 hrs followed by compound treatment measured after 6 hrs by ELISA; format: cell-based
Mus musculus [19] = experiment: Antisepsis activity in C57BL/6 mouse assessed as inhibition of CLP-induced lactate dehydrogenase level in plasma at 28 to 56 ug/kg, iv at 12 and 50 hrs post CLP surgery; format: functional, organism-based; outline: as §4
[20] = target: T1, High mobility group protein B1 (Homo sapiens); experiment: Inhibition of HMGB1-mediated p38 MAPK phosphorylation in HUVEC at 0.1 to 1 uM after 6 hrs by ELISA; format: cell-based
Outline: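 HUVECs activated with HMGB1 (1 μg/mL, 16 h), then treated with compound for 6 h. Phospho-p38 MAPK measured by ELISA kit.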

Mus musculus [21] = experiment: Antisepsis activity in C57BL/6 mouse assessed as inhibition of CLP-induced AST level in plasma at 28 to 56 ug/kg, iv at 12 and 50 hrs post CLP surgery; format: functional, organism-based; outline: as §4
[22] = target: T1, High mobility group protein B1 (Homo sapiens); experiment: Inhibition of HMGB1-induced RAGE expression level in HUVEC at 0.1 to 1 uM after 6 hrs by ELISA; format: cell-based; outline: as §5
[23] = target: T1, High mobility group protein B1 (Homo sapiens); experiment: Inhibition of HMGB1-mediated E-selectin expression level in HUVEC at 0.1 to 1 uM after 6 hrs by ELISA; format: cell-based; outline: as §1
Mus musculus [24] = experiment: Antisepsis activity in C57BL/6 mouse assessed as inhibition of CLP-induced HMGB1 release in serum at 28 to 56 ug/kg, iv administered 12 hrs post CLP challenge by ELISA; format: functional, organism-based
Outline: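 Male C57BL/6 mice underwent CLP and received compound iv (28 or 56 μg/kg) 12 h later; n = 5. Mice killed 24 h after CLP. Serum HMGB1 measured by ELISA.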

Mus musculus [25] = experiment: Antisepsis activity in C57BL/6 mouse assessed as inhibition of CLP-induced IL-6 level in blood at 28 to 56 ug/kg, iv at 12 and 50 hrs post CLP surgery by ELISA; format: functional, organism-based; outline: as §4
Mus musculus [26] = experiment: Antisepsis activity in C57BL/6 mouse CLP surgery model assessed as inhibition of HMGB1-induced leukocyte migration into peritoneal cavity at 28 to 56 ug/kg, iv; format: functional, organism-based
Outline: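 Mice given HMGB1 (2 μg/mouse) iv for 16 h, then compound (28 or 56 μg/kg) for 6 h. Peritoneal cavity washed with 5 mL saline after 6 h. Fluid diluted in Türk's solution (0.01% crystal violet, 3% acetic acid). Leukocytes counted by light microscopy.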

HUVEC [27] = experiment: Effect on HMGB1 release in HUVEC at > 0.2 uM after 6 hrs by ELISA; format: ADME, cell-based; conditions: human
Mus musculus [28] = experiment: Antisepsis activity in C57BL/6 mouse assessed as inhibition of CLP-induced IL-1beta level in blood at 28 to 56 ug/kg, iv at 12 and 50 hrs post CLP surgery by ELISA; format: functional, organism-based; outline: as §4
HUVEC [29] = experiment: Cytotoxicity against HUVEC assessed as reduction in cell viability up to 5 uM after 48 hrs by MTT assay; format: cell-based; conditions: human
Outline: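 HUVECs (passage 3–5; 5 × 10^3 cells/well) seeded for 24 h, then exposed to compound for 48 h. MTT (1 mg/mL) added for 4 h. Formazan dissolved in DMSO and read at 540 nm.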

[30] = target: T1, High mobility group protein B1 (Homo sapiens); experiment: Inhibition of HMGB1-induced TLR2 expression level in HUVEC at 0.1 to 1 uM after 6 hrs by ELISA; format: cell-based; outline: as §5
Mus musculus [31] = experiment: Antisepsis activity in C57BL/6 mouse CLP surgery model assessed as reduction in bacterial burden in blood at 28 to 56 ug/kg, iv measured after 24 hrs; format: functional, organism-based; outline: as §3

Beta-secretase 1, sequence (P56817 whole entry): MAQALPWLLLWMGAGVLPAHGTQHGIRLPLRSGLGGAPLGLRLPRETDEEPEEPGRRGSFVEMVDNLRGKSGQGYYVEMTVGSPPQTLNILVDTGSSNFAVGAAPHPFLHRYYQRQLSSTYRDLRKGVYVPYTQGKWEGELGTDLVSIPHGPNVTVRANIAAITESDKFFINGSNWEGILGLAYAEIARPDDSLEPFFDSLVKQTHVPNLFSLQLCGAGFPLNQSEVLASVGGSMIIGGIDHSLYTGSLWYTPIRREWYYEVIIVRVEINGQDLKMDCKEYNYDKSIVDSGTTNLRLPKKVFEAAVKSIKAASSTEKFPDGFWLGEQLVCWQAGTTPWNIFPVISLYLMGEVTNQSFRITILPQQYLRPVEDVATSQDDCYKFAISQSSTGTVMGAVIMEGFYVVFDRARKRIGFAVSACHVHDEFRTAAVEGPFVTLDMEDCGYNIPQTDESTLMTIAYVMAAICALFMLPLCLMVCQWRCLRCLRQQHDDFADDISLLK

Cc1c(O)cc2oc3c(c(=O)c2c1O)-c1ccc(O)cc1OC3O (stereo not drawn) [BOERAVINONE E]
IC50 (Beta-secretase 1): 5.6 µM

Cc1c(O)cc2oc3oc4ccccc4c3c(=O)c2c1O
inhibition [1]: Active
inhibition (Mus musculus [2]): inactive
inhibition (Lipopolysaccharide (LPS)): Dose-dependent effect
Activity (Mus musculus [3]): Active
inhibition (Mus musculus [4]): Active
inhibition (Mus musculus [5]): Active
Activity (HUVEC [6]): Non-Toxic
inhibition (Mus musculus [7]): Active
inhibition [8]: Dose-dependent effect
mortality at 0.056 mg/kg (Mus musculus [9]): 60%
inhibition [10]: Dose-dependent effect
inhibition (Mus musculus [11]): Active
inhibition [12]: Dose-dependent effect
inhibition [13]: Active
inhibition [14]: Active
inhibition (Mus musculus [15]): Active
inhibition (Mus musculus [16]): Active
inhibition (Mus musculus [17]): Active
inhibition [18]: Active
inhibition (Mus musculus [19]): Active
inhibition [20]: Active
inhibition (Mus musculus [21]): Active
inhibition [22]: Active
inhibition [23]: Active
inhibition (Mus musculus [24]): Active
inhibition (Mus musculus [25]): Active
inhibition (Mus musculus [26]): Active
Activity (HUVEC [27]): Non-Toxic
inhibition (Mus musculus [28]): Active
Activity (HUVEC [29]): Non-Toxic
inhibition [30]: Active
Activity (Mus musculus [31]): Active
